This is an account of results in paper PMC8408915 (Biochemistry, 2021).

This test has as its target T1, KDAC8 (Homo sapiens, UniProt Q9BY41).
T1 sequence (Q9BY41 1-377): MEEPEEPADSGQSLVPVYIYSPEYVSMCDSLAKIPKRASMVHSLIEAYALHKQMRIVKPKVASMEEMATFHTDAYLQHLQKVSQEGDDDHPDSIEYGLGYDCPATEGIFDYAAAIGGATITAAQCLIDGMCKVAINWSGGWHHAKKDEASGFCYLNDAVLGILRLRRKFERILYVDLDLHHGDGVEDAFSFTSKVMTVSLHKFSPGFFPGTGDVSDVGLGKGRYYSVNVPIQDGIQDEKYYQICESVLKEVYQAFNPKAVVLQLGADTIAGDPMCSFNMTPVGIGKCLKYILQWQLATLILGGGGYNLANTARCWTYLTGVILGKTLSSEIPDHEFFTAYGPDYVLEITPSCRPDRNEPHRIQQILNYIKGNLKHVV
Description: KDAC8 endpoint in vitro deacetylation activity assay. It counts as biochemical. Conditions: low ionic strength buffer; 200 nM KDAC8, 100 μM peptide, 25 °C, 15-60 min; average of n≥3; limit of reliable detection 0.0004 s^−1. The method, boiled down:
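KDAC8 carried a C-terminal His6 tag. It was expressed in ExpiSf9 cells after bacmid transfection (28 °C, 5 days, then 2 days of suspension amplification) and purified on cobalt (TALON) affinity resin. Peptides were N-terminally acetylated and C-terminally amidated. Buffer was 30 mM potassium phosphate pH 7.6 with 5% glycerol and no KCl. Product was detected with fluorescamine, and endpoint activity was averaged.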

With AARK^acSAP, the “Specific activity of KDAC8 with biologically relevant putative KDAC substrates” value was determined as 0.0026 ± 0.0002 s^−1.
The figure for APRK^acQLA is 0.00163 ± 0.00014 s^−1.
The entry for EIGK^acTLA is “- (- indicates no activity above the limit of reliable detection (0.0004 s^−1).)”; for EVGK^acLLN it is “- (- indicates no activity above the limit of reliable detection (0.0004 s^−1).)”; for GALK^acAPS it is “- (- indicates no activity above the limit of reliable detection (0.0004 s^−1).)”.
The entry for GTAK^acSVT is “- (- indicates no activity above the limit of reliable detection (0.0004 s^−1).)”; for GVGK^acYIN it is 0.0007 ± 0.0004 s^−1.
As to ITGK^acPSG, the “Specific activity of KDAC8 with biologically relevant putative KDAC substrates” value is recorded as “- (- indicates no activity above the limit of reliable detection (0.0004 s^−1).)”.
To LGGK^acQRA belongs “- (- indicates no activity above the limit of reliable detection (0.0004 s^−1).)”; to LSGK^acGNP, “- (- indicates no activity above the limit of reliable detection (0.0004 s^−1).)”; to PEAK^acSLL, “- (- indicates no activity above the limit of reliable detection (0.0004 s^−1).)”.
The entry for QTAK^acDAG is “- (- indicates no activity above the limit of reliable detection (0.0004 s^−1).)”; for SHLK^acAHL it is “- (- indicates no activity above the limit of reliable detection (0.0004 s^−1).)”; for SVRK^acGIM it is 0.0036 ± 0.0008 s^−1.
The entry for TGGK^acAPR is “- (- indicates no activity above the limit of reliable detection (0.0004 s^−1).)”.
